Reference: ChEMBL document CHEMBL4265988, “Molecular tools that block maturation of the nuclear lamin A and decelerate cancer cell migration” (Bioorg Med Chem, 2018)
The source made the active and inactive calls. No cut-off for these calls is given here.

Assays:
[1] = biological target: T1, CAAX prenyl protease 1 homolog (Homo sapiens) (UniProt O75844); test: Inhibition of ZMPSTE24 in human U2OS cells assessed as increase in intracellular accumulation of prelamin A at 10 uM after 24 hrs by Western blot analysis relative to control; assay type: cell-based
T1 sequence (whole entry): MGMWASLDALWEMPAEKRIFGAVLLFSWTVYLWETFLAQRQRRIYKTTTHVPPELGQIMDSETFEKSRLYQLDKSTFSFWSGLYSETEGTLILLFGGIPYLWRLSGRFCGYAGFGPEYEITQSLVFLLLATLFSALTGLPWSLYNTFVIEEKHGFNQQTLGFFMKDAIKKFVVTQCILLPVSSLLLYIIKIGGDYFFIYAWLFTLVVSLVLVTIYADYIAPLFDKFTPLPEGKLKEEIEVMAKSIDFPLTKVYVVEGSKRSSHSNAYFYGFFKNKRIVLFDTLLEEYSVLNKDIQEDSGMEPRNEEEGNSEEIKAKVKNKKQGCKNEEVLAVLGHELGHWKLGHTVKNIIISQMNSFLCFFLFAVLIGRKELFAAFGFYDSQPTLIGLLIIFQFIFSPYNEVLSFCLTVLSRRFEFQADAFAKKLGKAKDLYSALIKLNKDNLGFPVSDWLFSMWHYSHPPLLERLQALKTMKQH
Procedure, shortened: (§1)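 Cells treated 24 h with 10 μM compound, lysates analysed by Western blot with prelamin A-specific antibody; prelamin A band normalised to tubulin and expressed relative to untreated control (set to 1); lopinavir run in parallel as reference.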

[2] = system: KP-4; test: Induction of p21 accumulation in human KP4 cells at 10 uM after 48 hrs by Western blot method; assay type: cell-based; conditions: kp-4, 48 h
[3] = system: HPAF-II; test: Induction of p21 accumulation in human HPAF2 cells at 10 uM after 48 hrs by Western blot method; assay type: cell-based
[4] = biological target: T1, CAAX prenyl protease 1 homolog (Homo sapiens); test: Inhibition of ZMPSTE24 in human HCT116 cells assessed as increase in intracellular accumulation of prenylated prelamin A at 10 uM after 24 hrs by Western blot analysis relative to control; assay type: cell-based; procedure, shortened: as §1
[5] = biological target: T1, CAAX prenyl protease 1 homolog (Homo sapiens); test: Inhibition of ZMPSTE24 in human HPAF2 cells assessed as increase in intracellular accumulation of prenylated prelamin A at 10 uM after 24 hrs by Western blot analysis relative to control; assay type: cell-based; procedure, shortened: as §1
[6] = biological target: T1, CAAX prenyl protease 1 homolog (Homo sapiens); test: Inhibition of ZMPSTE24 in human SW1990 cells assessed as increase in intracellular accumulation of prenylated prelamin A at 10 uM after 24 hrs by Western blot analysis relative to control; assay type: cell-based; procedure, shortened: as §1
[7] = system: KP-4; test: Antiproliferative activity against human KP4 cells at 10 uM after 7 days by crystal violet staining-based assay; assay type: cell-based; conditions: kp-4, 168 h
Procedure, shortened: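 Proliferation assay in KP-4 cells, single concentration 10 μM.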

[8] = biological target: T1, CAAX prenyl protease 1 homolog (Homo sapiens); test: Inhibition of ZMPSTE24 in human KP4 cells assessed as increase in intracellular accumulation of prenylated prelamin A at 10 uM after 24 hrs by Western blot analysis relative to control; assay type: cell-based; procedure, shortened: as §1
[9] = system: HPAF-II; test: Downregulation of MCM6 protein expression in human HPAF2 cells at 10 uM after 48 hrs by Western blot method; assay type: ADME, cell-based
[10] = system: KP-4; test: Downregulation of MCM6 protein expression in human KP4 cells at 10 uM after 48 hrs by Western blot method; assay type: ADME, cell-based; conditions: kp-4, 48 h
[11] = system: KP-4; test: Antimigratory activity against human KP4 cells at 10 uM after 10 days by crystal violet staining-based assay; assay type: functional, cell-based
Procedure, shortened: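 Transmigration assay in KP-4 cells; test agents at single 10 μM, with lopinavir and 0.15% DMSO (vehicle) in buffer as controls.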

For `Cc1cccc(C)c1OCC(=O)N[C@@H](Cc1ccccc1)[C@@H](O)C[C@H](Cc1ccccc1)NC(=O)[C@@H](NC(=O)c1ccc([N+](=O)[O-])o1)C(C)C`, the fold change (FC) [1] was 2.5.

For `COC(=O)[C@H](C)NC(=O)C(Cc1ccccc1)CP(=O)(O)[C@H](Cc1ccccc1)NC(=O)OCc1ccccc1` (some centres not stated), the Activity [2] was “Non-Toxic”, the Activity [3] was “Non-Toxic” and the fold change (FC) [4] was 2.2. For the same compound, the fold change (FC) [5] was 2.2, the fold change (FC) [6] was 7.4 and the Activity [7] was “Non-Toxic”. The fold change (FC) [8] was 3.6, the Activity [9] was “Non-Toxic” and the Activity [10] was “Non-Toxic”. For the same compound, the Activity [11] was “Active”.

`Cc1cccc(C)c1OCC(=O)N[C@@H](Cc1ccccc1)[C@@H](O)C[C@H](Cc1ccccc1)NC(=O)[C@@H](NC(=O)C1CCCCN1)C(C)C` (some centres not stated) was tested, and the fold change (FC) [1] was 2.

In the case of `Cc1cccc(C)c1OCC(=O)N[C@@H](Cc1ccccc1)[C@@H](O)C[C@H](Cc1ccccc1)NC(=O)[C@@H](NC(=O)Cc1cccnc1)C(C)C`, the fold change (FC) [1] is reported as 1.7.

`Cc1cccc(C)c1OCC(=O)N[C@@H](Cc1ccccc1)[C@@H](O)C[C@H](Cc1ccccc1)NC(=O)[C@@H](NC(=O)CC1CC1)C(C)C` was tested, and the fold change (FC) [1] was 3.

`C[C@H](NC(=O)C(Cc1ccccc1)CP(=O)(O)[C@H](Cc1ccccc1)NC(=O)OCc1ccccc1)C(=O)O` (some centres not stated) was tested, and the inhibition [1] was “inactive”.

With `Cc1cccc(C)c1OCC(=O)N[C@@H](Cc1ccccc1)[C@@H](O)C[C@H](Cc1ccccc1)NC(=O)[C@@H](NC(=O)c1cc(C(F)(F)F)cc(C(F)(F)F)c1)C(C)C` the fold change (FC) [1] was 2.1.

With `Cc1cccc(C)c1OCC(=O)N[C@@H](Cc1ccccc1)[C@@H](O)C[C@H](Cc1ccccc1)NC(=O)[C@@H](NC(=O)c1ccc(Br)cn1)C(C)C` the fold change (FC) [1] was 2.1.

Compound `Cc1cccc(C)c1OCC(=O)N[C@@H](Cc1ccccc1)[C@@H](O)C[C@H](Cc1ccccc1)NC(=O)[C@H](C(C)C)N1CCCNC1=O` has a fold change (FC) [4] of 1.4, a fold change (FC) [5] of 2 and a fold change (FC) [6] of 4.9. For the same compound, the fold change (FC) [1] was 1.2 to 2.1, the fold change (FC) [8] was 2.5 and the Activity [11] was “inactive”.

Work on `Cc1cccc(C)c1OCC(=O)N[C@@H](Cc1ccccc1)[C@@H](O)C[C@H](Cc1ccccc1)NC(=O)[C@@H](NC(=O)c1ccnc(Cl)c1)C(C)C` yielded a fold change (FC) [1] of 3.

For `Cc1cccc(C)c1OCC(=O)N[C@@H](Cc1ccccc1)[C@@H](O)C[C@H](Cc1ccccc1)NC(=O)[C@@H](NC(=O)c1cc(Cl)cc(C(F)(F)F)c1)C(C)C`, the fold change (FC) [1] was 2.4.

Work on `Cc1cccc(C)c1OCC(=O)N[C@@H](Cc1ccccc1)[C@@H](O)C[C@H](Cc1ccccc1)NC(=O)[C@@H](NC(=O)C1CCC(=O)N1)C(C)C` (some centres not stated) yielded a fold change (FC) [1] of 3.2.

`Cc1cc(C)cc(C(=O)N[C@H](C(=O)N[C@@H](Cc2ccccc2)C[C@H](O)[C@H](Cc2ccccc2)NC(=O)COc2c(C)cccc2C)C(C)C)c1` gave a fold change (FC) [1] of 3.4.

In the case of `COc1cc(Cl)cc(C(=O)N[C@H](C(=O)N[C@@H](Cc2ccccc2)C[C@H](O)[C@H](Cc2ccccc2)NC(=O)COc2c(C)cccc2C)C(C)C)c1`, the fold change (FC) [1] is reported as 2.7.

`Cc1cc(OC(F)(F)F)cc(C(=O)N[C@H](C(=O)N[C@@H](Cc2ccccc2)C[C@H](O)[C@H](Cc2ccccc2)NC(=O)COc2c(C)cccc2C)C(C)C)c1` was tested, and the fold change (FC) [1] was 2.7.

In the case of `Cc1cccc(C)c1OCC(=O)N[C@@H](Cc1ccccc1)[C@@H](O)C[C@H](Cc1ccccc1)NC(=O)[C@@H](NC(=O)c1ccc2[nH]nnc2c1)C(C)C`, the fold change (FC) [1] is reported as 1.5.

For `Cc1cccc(C)c1OCC(=O)N[C@@H](Cc1ccccc1)[C@@H](O)C[C@H](Cc1ccccc1)NC(=O)[C@@H](NC(=O)Cc1ccc(Cl)cc1)C(C)C`, the fold change (FC) [1] was 2.8.

With `COc1cc(C(=O)N[C@H](C(=O)N[C@@H](Cc2ccccc2)C[C@H](O)[C@H](Cc2ccccc2)NC(=O)COc2c(C)cccc2C)C(C)C)cc(C(F)(F)F)c1` the fold change (FC) [1] was 1.4.
